Laboratory results reported in ChEMBL document CHEMBL1147902, “Phosphonoxins: rational design and discovery of a potent nucleotide anti-Giardia agent” (Bioorg Med Chem Lett, 2007).
≈ marks a conversion by molar mass, not a printed value.

Key:
Giardia intestinalis [1] = assay: Antiprotozoal activity against Giardia lamblia WB6 trophozoites after 48 hrs; assay type: functional; conditions: Giardia duodenalis, WB6, 48 h
Procedure, shortened: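 Trophozoites of strain WB-6 cultured anaerobically 48 h with 2-fold serial drug dilutions, triplicate wells; viability read by XTT reagent.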

[2] = Toxicity in MDBK cells; assay type: cell-based; conditions: Bos taurus
Giardia intestinalis [3] = assay: Cyst formation in Giardia lamblia WB6 at 10 uM relative to control; conditions: Giardia duodenalis

Structure (SMILES) | MIC (Giardia intestinalis [1]) [µM] | EC50 [2] [µM] | level, % of control at 10 µM (Giardia intestinalis [3]) [%]
O=c1ccn(C[C@@H]2O[C@H](COP(=O)(O)CCCN3C[C@H](O)[C@@H](O)C3)[C@@H](O)[C@H]2O)c(=O)[nH]1 | 20 (≈ 9.31 µg/mL) | > 250 | 22.9
O=c1ccn(C[C@@H]2O[C@H](COP(=O)(O)CN3C[C@@H](O)[C@H](O)C3)[C@@H](O)[C@H]2O)c(=O)[nH]1 | > 20 | > 250 | –
CCOP(=O)(CCNCCOC(C)=O)OCC | > 20 | > 250 | –
NCP(=O)(O)OC[C@H]1O[C@@H](n2ccc(=O)[nH]c2=O)[C@H](O)[C@@H]1O | > 20 | > 250 | 34.4
CCOP(=O)(CCN(CCOC(C)=O)CCOC(C)=O)OCC | > 20 | > 250 | –
O=c1ccn(C[C@@H]2O[C@H](COP(=O)(O)CCN(CCO)CCO)[C@@H](O)[C@H]2O)c(=O)[nH]1 | > 10 | > 250 | 72.2
CC(=O)OCCN(CCOC(C)=O)CCP(=O)(O)OC[C@H]1O[C@@H](Cn2ccc(=O)[nH]c2=O)[C@H](O)[C@@H]1O | > 10 | > 250 | 27.4
O=c1ccn(C[C@@H]2O[C@H](COP(=O)(O)CCN3CCCC3)[C@@H](O)[C@H]2O)c(=O)[nH]1 | > 20 | > 250 | –
CC(=O)OCCN(CCO)CCP(=O)(O)OC[C@H]1O[C@@H](Cn2ccc(=O)[nH]c2=O)[C@H](O)[C@@H]1O | > 10 | > 250 | 35.6
O=C1[C@@H](O)[C@H](O)C(=O)N1CCP(=O)(O)OC[C@H]1O[C@@H](Cn2ccc(=O)[nH]c2=O)[C@H](O)[C@@H]1O | > 20 | > 250 | 28.7
NCCP(=O)(O)OC[C@H]1O[C@@H](n2ccc(=O)[nH]c2=O)[C@H](O)[C@@H]1O | > 10 | > 250 | 14.9
O=c1ccn(C[C@@H]2O[C@H](COP(=O)(O)COCCN3C[C@@H](O)[C@H](O)C3)[C@@H](O)[C@H]2O)c(=O)[nH]1 | 20 (≈ 9.63 µg/mL) | > 250 | 17.2
O=c1ccn(C[C@@H]2O[C@H](COP(=O)(O)CCNCCO)[C@@H](O)[C@H]2O)c(=O)[nH]1 | > 20 | > 250 | –
O=c1ccn(C[C@@H]2O[C@H](COP(=O)(O)CCN3C[C@H](O)[C@@H](O)C3)[C@@H](O)[C@H]2O)c(=O)[nH]1 | 0.48 (≈ 0.217 µg/mL) | > 250 | 5.73
